The species named for test [1] is Homo sapiens. The experiment in a line: Selectivity ratio of Ki for human adenosine A3 receptor to Ki for human adenosine A2A receptor.
The target in another test is T1, Adenosine receptor A1 (Homo sapiens, UniProt P30542).
T1 sequence (P30542 whole entry): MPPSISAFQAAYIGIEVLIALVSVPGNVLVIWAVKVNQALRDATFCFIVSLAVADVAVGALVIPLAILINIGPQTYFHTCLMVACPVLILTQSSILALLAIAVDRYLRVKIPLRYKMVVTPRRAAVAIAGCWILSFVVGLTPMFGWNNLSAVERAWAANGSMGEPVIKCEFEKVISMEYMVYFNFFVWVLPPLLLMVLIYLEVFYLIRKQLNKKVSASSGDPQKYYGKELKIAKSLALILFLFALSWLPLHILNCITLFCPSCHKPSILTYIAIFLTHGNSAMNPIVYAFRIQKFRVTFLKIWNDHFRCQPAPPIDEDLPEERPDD
Nature of the test: Displacement of [3H]-CCPA from human adenosine A1 receptor expressed in CHO cells after 3 hrs by topcount scintillation counting analysis. It is filed as cell-based. The essentials: (§1)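 Radioligand binding to membranes from CHO cells expressing the human receptor, run for 3 h at room temperature. Radioligands were [3H]CCPA for hA1, [3H]NECA for hA2A and [3H]HEMADO for hA3. Nonspecific binding was defined with 1 mM theophylline (hA1) or 100 µM R-PIA (hA2A, hA3). Bound ligand was separated by GF/B filtration and counted. Ki came from nonlinear fitting of competition curves using Cheng-Prusoff, as geometric means of n = 3–6 with 95% CI.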

For test [2], the target named is Adenosine receptors; A1 & A3 (Homo sapiens) (UniProt P30542+P0DMS8). Nature of the test: Selectivity ratio of Ki for human adenosine A1 receptor to Ki for human adenosine A3 receptor. The essentials:
(§2)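 Ratios of Ki values from displacement assays in CHO cells (3 h, room temperature). The hA1 Ki ([3H]CCPA) or the hA2A Ki ([3H]NECA) was divided by the hA3 Ki ([3H]HEMADO). Each Ki is a geometric mean of n = 3–6.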

For test [3], the species on record is Homo sapiens. The experiment in a line: Selectivity ratio of Ki for human adenosine A2A receptor to Ki for human adenosine A3 receptor. The essentials: as §2
Another test deals with T2, Adenosine receptor A3 (Homo sapiens, UniProt P0DMS8).
T2 sequence (P0DMS8 whole entry): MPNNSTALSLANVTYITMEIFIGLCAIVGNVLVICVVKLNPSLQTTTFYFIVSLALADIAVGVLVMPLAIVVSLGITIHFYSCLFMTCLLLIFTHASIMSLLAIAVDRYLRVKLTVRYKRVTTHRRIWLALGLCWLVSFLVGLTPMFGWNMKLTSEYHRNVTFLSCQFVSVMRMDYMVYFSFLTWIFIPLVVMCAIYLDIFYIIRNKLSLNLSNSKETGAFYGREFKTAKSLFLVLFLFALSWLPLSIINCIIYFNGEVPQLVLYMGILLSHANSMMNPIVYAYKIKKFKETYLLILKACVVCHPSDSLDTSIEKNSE
Nature of the test: Displacement of [3H]-HEMADO from human adenosine A3 receptor expressed in CHO cells after 3 hrs by topcount scintillation counting analysis. It is filed as cell-based. The essentials: as §1
For orientation: In a radioligand displacement assay an active substance lowers the binding of a labelled ligand.

The target of the next test is Adenosine receptor A2a (Homo sapiens, UniProt P29274). Nature of the test: Displacement of [3H]-NECA from human adenosine A2A receptor expressed in CHO cells after 3 hrs by topcount scintillation counting analysis. It is filed as cell-based. The essentials: as §1
Sequence of Adenosine receptor A2a (P29274 whole entry): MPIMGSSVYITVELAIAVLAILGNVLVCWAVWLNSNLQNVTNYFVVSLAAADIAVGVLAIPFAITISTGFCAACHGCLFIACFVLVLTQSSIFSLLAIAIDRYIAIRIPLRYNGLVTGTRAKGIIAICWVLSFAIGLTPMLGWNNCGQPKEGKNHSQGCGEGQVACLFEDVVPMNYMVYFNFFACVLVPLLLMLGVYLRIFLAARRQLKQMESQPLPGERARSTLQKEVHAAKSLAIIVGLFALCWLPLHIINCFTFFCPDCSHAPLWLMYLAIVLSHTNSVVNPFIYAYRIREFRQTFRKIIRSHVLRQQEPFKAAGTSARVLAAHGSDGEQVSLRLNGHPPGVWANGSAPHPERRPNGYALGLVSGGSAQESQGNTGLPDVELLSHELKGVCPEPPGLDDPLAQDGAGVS
A further test addresses T3, Adenosine receptor A2b (Homo sapiens, UniProt P29275).
T3 sequence (P29275 whole entry): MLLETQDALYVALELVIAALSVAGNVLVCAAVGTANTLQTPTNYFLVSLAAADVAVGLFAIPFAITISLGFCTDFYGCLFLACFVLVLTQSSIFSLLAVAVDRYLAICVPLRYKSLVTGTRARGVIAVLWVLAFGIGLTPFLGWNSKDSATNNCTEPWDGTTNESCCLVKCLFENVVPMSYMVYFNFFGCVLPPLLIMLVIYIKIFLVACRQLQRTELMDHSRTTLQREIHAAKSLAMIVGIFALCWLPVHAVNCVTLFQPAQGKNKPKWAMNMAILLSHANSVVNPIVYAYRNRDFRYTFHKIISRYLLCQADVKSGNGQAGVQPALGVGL
Nature of the test: Antagonist activity at human adenosine A2B receptor expressed in CHO cells assessed as inhibition of NECA-induced adenylyl cyclase activity after 20 mins in presence of [alpha-32P]ATP. It is filed as functional, cell-based. The essentials: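 Membranes from CHO cells transfected with the human A2B receptor were incubated for 20 min with 100 nM NECA, 150,000 cpm [α-32P]ATP and test compound at several concentrations. The incubation mixture contained no EGTA and no NaCl. Ki was derived from concentration-dependent inhibition of NECA-stimulated adenylyl cyclase activity (n = 3–6).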

Test [4] is filed under the species Homo sapiens. The experiment in a line: Selectivity ratio of Ki for human adenosine A1 receptor to Ki for human adenosine A2A receptor.

pKi: −log10 of the molar value.

For the compound `O=C(Nc1nc(Cl)c2cn(CCc3ccccc3)nc2n1)c1ccc(F)cc1`, the Ratio Ki in the test listed under Homo sapiens [1] is greater than 50; in test [2] it was 0.02; in the test filed under Homo sapiens [3], 0.02. In addition, the pKi at Adenosine receptor A1 was 5.57; on Adenosine receptor A3, less than 4.00; at Adenosine receptor A2a, 5.69; on Adenosine receptor A2b, less than 4.70.
Consider `CC(C)n1cc2c(Cl)nc(N(C(=O)c3ccccc3)C(=O)c3ccccc3)nc2n1`, for which the Ratio Ki is 8 in the test listed under Homo sapiens [1], 1.1 in test [2], 0.1 in the test listed under Homo sapiens [3] and 9.9 in the test filed under Homo sapiens [4]. Also, the pKi at Adenosine receptor A1 was 5.10; on Adenosine receptor A3, 5.17; at Adenosine receptor A2a, 6.10; on Adenosine receptor A2b, less than 4.70.
As for `Cc1ccc(C(=O)Nc2nc(Cl)c3cn(C(C)C)nc3n2)cc1`, the Ratio Ki in the test listed under Homo sapiens [1] amounted to 91; in the test listed under Homo sapiens [3] it was 0.01. Further, the pKi is 5.39 at Adenosine receptor A1, less than 4.00 on Adenosine receptor A3, 5.96 on Adenosine receptor A2a and less than 4.70 on Adenosine receptor A2b.

The term pKi denotes −log10 of the Ki, conventionally taken in molar units.

(Values after ChEMBL document CHEMBL3112554, “Discovery of simplified N²-substituted pyrazolo[3,4-d]pyrimidine derivatives as novel adenosine receptor antagonists: efficient synthetic approaches, biological evaluations and molecular docking studies” (Bioorg Med Chem, 2014).)
